Screening results from PubChem.
697 NFkB inh: inhibitors of PMA/ionomycin-induced NF-kB reporter, 697 cells, primary screen, B-cell NF-kB inhibitor project, cell-based, luminescence, uHTS. 697 B-cell NF-kB luciferase reporter, 16 h. AID 435022, 2010. inhibition, % at 4 µM. 0.33% of 330,000 active; in the data active = inhibition above about 35%
Jurkat NFkB inh: inhibitors of induced NF-kB luciferase reporter, primary screen, TCR NF-kB activation inhibitor project, cell-based, luminescence, uHTS; Jurkat, PMA/ionomycin-induced NF-kB luciferase reporter; 0.53% of 330,000 active; inhibition, % at 4 µM; in the data active = inhibition above about 50%
miR-122 sensor: miR-122 Renilla sensor signal increase in Huh7, primary screen, miR-122 inhibitor project, cell-based, single point, plate reader. AID 602342, 2012. activation (reporter increase), % at 12.5 µM. 0.3% of 340,000 active. Huh7 miR-122 Renilla luciferase sensor, 48 h; neutral wells = 0, positive control = 100;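 active = mean replicate activation score at least 90 and every replicate individually at or above 90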;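 note: higher luciferase means less miR-122 activity so hits act as miR-122 inhibitors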
FGF22 binding: binders of human FGF22 protein, primary screen, FGF22 synaptogenesis inhibitor project, biophysical, thermal shift, single point; Fibroblast growth factor 22 (Homo sapiens), Q9HCT0; recombinant FGF22 thermal shift, SYPRO orange fluorescence; percent of sucrose octasulfate shift, DMSO zero; 1.5% of 340,000 active; activity (Tm shift, normalised), % at 9.99 µM;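 active = mean Tm shift, scaled 0 neutral to 100 positive control, at about 1.3% or above, every replicate too, limit read from the data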
Target sequence (Q9HCT0 whole entry, looked up): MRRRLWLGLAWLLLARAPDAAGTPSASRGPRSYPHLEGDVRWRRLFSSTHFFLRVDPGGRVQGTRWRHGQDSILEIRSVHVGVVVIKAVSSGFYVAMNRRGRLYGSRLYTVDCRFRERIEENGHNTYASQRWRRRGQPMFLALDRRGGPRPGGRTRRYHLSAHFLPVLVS
NR2E3 ag-1: NR2E3 agonists in two-hybrid cells, primary screen, cell-based, luminescence, CHO-S, Gal4-NCOR/VP16-NR2E3; Photoreceptor-specific nuclear receptor (Homo sapiens), Q9Y5X4; luciferase; inhibition of corepressor binding, % at 3.98 µM; 0.35% of 360,000 active; AID 602229, 2012;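 active = inhibition above the mean of all tested compounds plus 3 SD, cut at about 70% in these data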;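 note: 0% = DMSO with NR2E3 transfected cells and 100% = cells lacking NR2E3 construct; higher means lower luciferase signal from less NR2E3 corepressor binding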
Target sequence (Q9Y5X4 whole entry, looked up, the tested form may be a part): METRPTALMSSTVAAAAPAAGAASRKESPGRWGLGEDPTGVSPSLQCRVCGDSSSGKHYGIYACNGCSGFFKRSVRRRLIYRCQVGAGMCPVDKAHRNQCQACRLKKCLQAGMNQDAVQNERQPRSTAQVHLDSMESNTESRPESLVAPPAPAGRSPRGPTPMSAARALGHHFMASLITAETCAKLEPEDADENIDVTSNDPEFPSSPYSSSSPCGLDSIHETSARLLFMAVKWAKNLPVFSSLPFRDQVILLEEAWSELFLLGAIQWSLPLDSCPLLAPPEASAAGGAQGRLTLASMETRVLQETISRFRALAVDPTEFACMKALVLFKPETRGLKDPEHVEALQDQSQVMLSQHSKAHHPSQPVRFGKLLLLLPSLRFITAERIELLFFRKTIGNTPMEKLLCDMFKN
NR2E3 ag-2: inhibitors of NR2E3-RetCOR corepressor binding, primary screen, NR2E3 agonist project, biochemical, TR-FRET, GST-NR2E3, biotin-RetCOR; Photoreceptor-specific nuclear receptor (Homo sapiens), Q9Y5X4; 1536-well; inhibition of corepressor binding, % at 4.78 µM; 0.12% of 320,000 active; AID 2300, 2010;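 active = percent inhibition above the cutoff of mean plus 3 SD of all tested compounds, set per screening campaign, cut at about 20% in these data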;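 note: 0% = DMSO wells and 100% = biotin wells as full block of FRET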
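System: GST-NR2E3 and biotin-RetCOR proteins; probe or stimulus: 7 nM biotin-RetCOR; doses: compound at 4.8 µM, single dose; schedule: Compound–protein incubation for 5 h at 4 °C; detection: time-resolved FRET; read-out: percent inhibition; controls: biotin wells as high control, 0.6% DMSO wells as low control; format: 1536-well plates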
* marks the source's active call; other numbers are inactive results; . = no result given; ! = not confirmed by another sample; [ ] = remark or other dose. Sampled rows, rich in hits. Any-hit rate of the full collection: about 2.2%.

SMILES	697 NFkB inh	Jurkat NFkB inh	miR-122 sensor	FGF22 binding	NR2E3 ag-1	NR2E3 ag-2
CCC1(c2ccc(F)cc2)NC(=O)N(CC(=O)Nc2cc(S(=O)(=O)N(C)C)ccc2Cl)C1=O (configuration not stated)	-10	9	.	44*	13	-2
CO[C@@H]1CN(C)C(=O)c2ccc(NC(C)=O)cc2OC[C@H](C)N(C(=O)c2ccccc2F)C[C@@H]1C	.	.	-23[16.7 µM]	.	.	.
COc1cc(C2C3=C(COC3=O)OC(C)(C)Oc3cc4c(cc32)OCO4)cc(OC)c1OC (configuration not stated)	.	.	114*	0	10	.
COc1ccc(CN(C)C[C@@H]2Oc3ccc(NS(=O)(=O)c4ccc(F)cc4)cc3C(=O)N([C@@H](C)CO)C[C@H]2C)cc1	.	.	7[16.7 µM]	0	.	.
CCOc1cc(/C=N/NC(=O)c2cccnc2)cc(Br)c1OCC(N)=O	12	2	.	44*	-43	4
O=C(c1cc([N+](=O)[O-])ccc1N1CCOCC1)N1CCOCC1	-7	-13	8	43*	26	-2
COc1cccc(-c2ccc3c(c2)[C@H]2[C@H](CCN2S(=O)(=O)c2ccccc2C)[C@H](CO)N3)c1	.	.	2[16.7 µM]	0	.	.
C=CCc1c(C)nc(-c2ccccc2)nc1N/N=C/c1ccccc1	1	-14	.	0	-36	1
CCCNC(=O)C[C@@H]1C[C@@H]2c3cc(NS(=O)(=O)c4ccc(F)cc4)ccc3O[C@@H]2[C@@H](CO)O1	.	.	-2[16.7 µM]	0	.	.
Cc1ccccc1NC(=O)/C=C/c1cccs1	-81	-72	.	43*	-114	0
CC(C)CNC(=O)CN1C(=O)NC(Cc2c[nH]c3ccccc23)C1=O (configuration not stated)	6	-2	.	43*	-25	2
CCCC[n+]1c(C)sc2ccc(C)cc21	7	2	.	43*	-4	0
O=C(C[C@H]1CC[C@@H]2[C@H](COC[C@@H](O)CN2Cc2cc(F)ccc2F)O1)NCc1ccc(Oc2ccccc2)cc1	.	.	-1[16.7 µM]	0	.	.
CCOc1ccc(-c2c(C(=O)N/N=C/c3c[nH]c4ccccc34)nnn2-c2nonc2N)cc1	-9	-2	4	43*	14	-3
CCCNC(=O)N1C[C@@H](C)[C@H](OC)CN(C)C(=O)c2ccc(NS(=O)(=O)CC(F)(F)F)cc2OC[C@H]1C	.	.	.	0	.	.
CN(C)S(=O)(=O)c1ccc(N=Cc2c(C(F)(F)F)[nH]n(C)c2=O)cc1	6	14	-4	44*	-14	7
Cn1c(CNC(=O)c2ccco2)nnc1SCC(=O)Nc1c(F)cc(F)cc1Br	10	-6	-3	44*	9	1
O=c1nc(Oc2ccccc2)nc2ncccn12	.	.	.	43*	-9	.
N#CC(=C1Nc2ccccc2N1)S(=O)(=O)c1ccccc1	-2	2	-2	43*	-14	-5
CC(C)(C)NC(=O)/C=C/c1ccc(C(F)(F)F)cc1	0	-37	.	43*	-79	-6
CCNC(=O)C[C@H]1CC[C@H]2[C@@H](COc3ccc(NC(=O)C4CCOCC4)cc3C(=O)N2C)O1	.	.	-3[16.7 µM]	0	.	.
CCc1ccc(Nc2ccc(C(N)=O)cc2[N+](=O)[O-])cc1	-12	-2	0	44*	-31	4
CC(SCc1ccccc1)C(=O)Nc1ccc(F)cc1 (configuration not stated)	4	2	-2	0	-7	-1
C[C@H]1CCCCO[C@H](CN(C)Cc2ccc(C(F)(F)F)cc2)[C@@H](C)CN([C@@H](C)CO)C(=O)c2cc(NS(=O)(=O)c3ccc(Cl)cc3)ccc2O1	.	.	-4[16.7 µM]	-1	.	.
COc1n[nH]c(C(=O)Nc2nc3ccccc3s2)c1[N+](=O)[O-]	-112	-12	.	44*	-87	0
SMILES	697 NFkB inh	Jurkat NFkB inh	miR-122 sensor	FGF22 binding	NR2E3 ag-1	NR2E3 ag-2
CCn1c(CNc2cccc(C(F)(F)F)c2)n[nH]c1=S	-12	4	.	43*	-5	0
C/C(=N\NC(=O)c1cccnc1)c1cc2ccccc2o1	10	-5	.	43*	-20	1
C[C@H]1CN([C@@H](C)CO)S(=O)(=O)c2ccc(C#CCN(C)C)cc2O[C@@H]1CN(C)Cc1ccccc1	.	.	56[16.7 µM]	0	.	.
O=C(O)Cc1sc(Nc2ccc(Cl)cc2)nc1-c1cccs1	-24	-10	.	1.4*	.	.
CC1CC(C)(C)NC(=S)O1 (configuration not stated)	6	6	.	43*!	-8	-1
C[C@@H]1CN([C@H](C)CO)C(=O)c2cc(N(C)C)ccc2O[C@@H](C)CCCCO[C@H]1CN(C)Cc1ccncc1	.	.	6[16.7 µM]	.	.	.
Cn1cccc1-c1cc(C(=O)N/N=C/C=C/c2ccccc2)[nH]n1	-23	-12	-2	1.7*	9	4
CCCCC(CC)CN=C(N)NC(N)=NCCCCCCN=C(N)NC(N)=NCC(CC)CCCC (configuration not stated)	6	39	-22	.	90*	-1
COc1ccccc1N(CC(=O)N1CCCCC1C)S(=O)(=O)c1ccc(Cl)cc1 (configuration not stated)	.	.	128*	0	-3	.
CC(=O)N1CCn2c3c(c4cc(C)ccc42)CCCC31 (configuration not stated)	6	-1	.	43*	-13	2
COc1ccc(-c2cc(=O)oc3cc(OCC(=O)NCc4ccccn4)ccc23)cc1	18	4	1	0	-15	3
COc1ccccc1C(=O)NC(=S)Nc1ccc(NC(=O)c2ccco2)cc1	-16	2	-1	1.5*	-8	1
Cc1[nH]c2ccccc2c1/C=N\NC(=O)c1ccccc1Cl	.	.	2	43*	6	.
CCn1c2ccccc2c2cc([N+](=O)[O-])ccc21	10	2	.	0	-1	-2
CCCC(=O)Nc1ccc2c(c1)C(=O)N(C)[C@@H]1CC[C@@H](CC(=O)OC)O[C@H]1CO2	.	.	30[16.7 µM]	0	.	.
Cc1c(Cl)cnn1CC(=O)NC1C(=O)N2C(C(=O)O)=C(CSc3nnnn3C)CSC12 (configuration not stated)	21	10	.	43*	-3	3
COc1ccc2c3c(n(C)c2c1)[C@@H](CO)N(Cc1ccc(Cl)cc1)CC31CCN(CC2CC2)CC1	.	.	.	0	.	.
COc1ccc(NC(=O)c2ccc(-c3ccc(OC)cc3)s2)cc1	-66	-10	.	43*	-96	-7
